We go through 22 compounds from ChEMBL document CHEMBL2069168, “Synthesis and biological evaluation of truncated α-galactosylceramide derivatives focusing on cytokine induction profile” (2012).

Test [1] relates to Splenocyte. Description: Immunostimulatory activity in C57BL/6 mouse splenocytes assessed as IL-4 release at 100 ng/ml after 72 hrs by ELISA relative to OCH. Type of test: functional. In short, it runs like this: (§1)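 Splenocytes from female C57BL/6 mice (6–8 weeks) in RPMI1640 with 10% FBS, 5×10^-5 M 2-mercaptoethanol, 1 mM pyruvate, 25 mM HEPES; 5×10^5 cells/well stimulated with glycolipid at 100 ng/ml, 72 h, 37 °C. Supernatant IL-4 and IFN-γ by ELISA; values expressed relative to OCH reference included in every run, mean of at least three experiments.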
A general note: In an ELISA, binding on a coated surface is turned into a signal by an enzyme label.

Test [2] has as its system Splenocyte. In words: Immunostimulatory activity in C57BL/6 mouse splenocytes assessed as IFN-gamma release at 100 ng/ml after 72 hrs by ELISA relative to OCH. Type of test: functional. In short, it runs like this: as §1
The species entered for test [3] is Mus musculus. In words: Immunostimulatory activity in C57BL/6 mouse splenocytes at 100 ng/ml after 72 hrs assessed as IL-4 secretion.
For test [4], the species on record is Mus musculus. In words: Immunostimulatory activity in C57BL/6 mouse splenocytes at 100 ng/ml after 72 hr assessed as IFN-gamma secretion.
Test [5] has as its system Dendritic cell. In words: Immunostimulatory activity in C57BL/6 mouse dendritic cells assessed as IL-12 secretion at 100 ng/ml by ELISA relative to OCH. Type of test: functional, cell-based.
For test [6], the species on record is Mus musculus. In words: Immunostimulatory activity in C57BL/6 mouse natural killer cells assessed as IFN-gamma secretion at 100 ng/ml by ELISA relative to OCH. Type of test: functional.
Test [7] concerns Mus musculus. In words: Immunosuppressive activity iv in C57BL/6 mouse assessed as inhibition of OCH-induced IL-4 secretion at 0.1 ug/mouse, iv administered 15 mins before OCH challenge. Type of test: functional, organism-based. Summed up:
(§2)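 Female C57BL/6 mice (9 weeks); glycolipids dissolved in 0.5% DMSO in saline. Test compound given iv via tail vein at 0.1 µg/mouse 15 min before iv OCH (0.1 µg/mouse). Sera taken 3, 6, 9 h after second injection; serum IL-4 and IFN-γ by ELISA. Mean ± SD, N = 4–5; Student's t-test versus vehicle.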

The subject of test [8] is Mus musculus. In words: Immunosuppressive activity iv in C57BL/6 mouse assessed as inhibition of OCH-induced IFN-gamma secretion at 0.1 ug/mouse, iv administered 15 mins before OCH challenge. It counts as functional, organism-based. Summed up: as §2

Molecules are shown by their SMILES. The source made the active and inactive calls. The calls are words filed in the database; no cut-off is given here.

On to `CCCCCCCCCCCCCCCCCCCCCCCCCC(=O)N[C@@H](CO[C@H]1O[C@H](CO)[C@H](O)[C@H](O)[C@H]1O)[C@H](O)[C@H](O)CCCCC`, for which the Activity is on record as 129% in test [1] and 504% in test [2].
Regarding `CCCCCCCCCCCCCCCCCCCCCCCC(=O)N[C@@H](CO[C@H]1O[C@H](CO)[C@H](O)[C@H](O)[C@H]1O)[C@H](O)[C@H](O)CCC`, the Activity is reported as 105% in test [1] and 96% in test [2].
For `CCCCCCCCCCCCCCCCCCCCCCCC(=O)N[C@@H](CO[C@H]1O[C@H](CO)[C@H](O)[C@H](O)[C@H]1O)[C@H](O)[C@H](O)CC1CCCC1`, the Activity in test [3] came out at 98%; in test [4], 74%.
Turning to `CCCCCCCCCCCCCCCCCCCC(=O)N[C@@H](CO[C@H]1O[C@H](CO)[C@H](O)[C@H](O)[C@H]1O)[C@H](O)[C@H](O)CCCCC`, the Activity turned out to be 6% in test [1] and 9% in test [2].
Consider `CCCCCCCCCCCCCCCCCCCCCCCCCCCC(=O)N[C@@H](CO[C@H]1O[C@H](CO)[C@H](O)[C@H](O)[C@H]1O)[C@H](O)[C@H](O)CCCCC`, for which the Activity in test [1] is on record as 178%; in test [2], 761%.
Take `CCCCCCCCCCCCCCCCCCCCCCCC(=O)N[C@@H](CO[C@H]1O[C@H](CO)[C@H](O)[C@H](O)[C@H]1O)[C@H](O)[C@H](O)COc1ccccc1`: the Activity in test [3] amounted to 99%; in test [4], 80%.
In the same order, the values of `CCCCCCCCCCCCCCCCCCCCCCCC(=O)N[C@@H](CO[C@H]1O[C@H](CO)[C@H](O)[C@H](O)[C@H]1O)[C@H](O)[C@H](O)CCc1ccccc1` are 57% and 35%.
For `CCCCCCCCCCCCCCCCCCCCCCCC(=O)N[C@@H](CO[C@H]1O[C@H](CO)[C@H](O)[C@H](O)[C@H]1O)[C@H](O)[C@H](O)CCCCC`, the Activity in test [1], in test [2], in test [3] and in test [4] was 100% each time.
For `CCCCCCCCCCCCCCCCCCCCCCCC(=O)N[C@@H](CO[C@H]1O[C@H](CO)[C@H](O)[C@H](O)[C@H]1O)[C@H](O)[C@H](O)COCCC`, the Activity in test [3] came to 103%; in test [4], 161%.
For `CCCCCCCCCCCCCCCCCCCCCCCC(=O)N[C@@H](CO[C@H]1O[C@H](CO)[C@H](O)[C@H](O)[C@H]1O)[C@H](O)[C@H](O)COC` the same measures were 86% and 64%.
Turning to `CCCCCCCCCCCCCCCCCCCCCCCC(=O)N[C@@H](CO[C@H]1O[C@H](CO)[C@H](O)[C@H](O)[C@H]1O)[C@H](O)[C@H](O)CCCC`, the figures for the Activity in test [1] and in test [2] were 115% and 112%, respectively.
Regarding `CCCCCCCCCCCCCCCCCCCCCCCCCC(=O)N[C@@H](CC[C@H]1O[C@H](CO)[C@H](O)[C@H](O)[C@H]1O)[C@H](O)[C@H](O)CCCCCCCCCCCCCC`, the result in test [5] and in test [6] was Active.
Take `CCCCCCCCCCCCCCCCCCCCCCCC(=O)N[C@@H](CO[C@H]1O[C@H](CO)[C@H](O)[C@H](O)[C@H]1O)[C@H](O)[C@H](O)Cc1ccccc1`: the Activity turned out to be 211% in test [3] and 284% in test [4].
With `CCCCCCCCCCCCCCCCCCCCCCC(=O)N[C@@H](CO[C@H]1O[C@H](CO)[C@H](O)[C@H](O)[C@H]1O)[C@H](O)[C@H](O)CCCCCC`, the Activity in test [1] amounted to 97%; in test [2], 113%.
For the compound `CCCCCCCCCCCCCCCCCCCCCCCC(=O)N[C@@H](CO[C@H]1O[C@H](CO)[C@H](O)[C@H](O)[C@H]1O)[C@H](O)[C@H](O)Cc1ccc(C)cc1`, the values for the Activity in test [3] and in test [4] were 78% and 76%, respectively.
`CCCCCCCCCCCCCCCCCCCCCCCCCC(=O)N[C@@H](CO[C@H]1O[C@H](CO)[C@H](O)[C@H](O)[C@H]1O)[C@H](O)[C@H](O)CCCCCCCCCCCCCC` [RGI-7000]: the Activity in test [1] was found to be 128%; in test [2], 569%.
For `CCCCCCCCCCCCCCCCCCCCCCC(=O)N[C@@H](CO[C@H]1O[C@H](CO)[C@H](O)[C@H](O)[C@H]1O)[C@H](O)[C@H](O)CCCCC` the same measures were 103% and 93%.
As for `CCCCCCCCCCCCCCCCCCCCCC(=O)N[C@@H](CO[C@H]1O[C@H](CO)[C@H](O)[C@H](O)[C@H]1O)[C@H](O)[C@H](O)CCCCC`, the Activity stood at 51% in test [1] and 46% in test [2].
In the same order, the values of `CCCCCCCCCCCCCCCCCCCCCCCCC(=O)N[C@@H](CO[C@H]1O[C@H](CO)[C@H](O)[C@H](O)[C@H]1O)[C@H](O)[C@H](O)CCCCC` are 154% and 103%.
With `CCCCCCCCCCCCCCCCCCCCCCCC(=O)N[C@@H](CO[C@H]1O[C@H](CO)[C@H](O)[C@H](O)[C@H]1O)[C@H](O)[C@H](O)COCCCCCCCCCCCC`, the Activity was determined as 78% in test [3] and 227% in test [4].
Regarding `CCCCCCCCCCCCCCCCCCCCCCC(=O)N[C@@H](CO[C@H]1O[C@H](CO)[C@H](O)[C@H](O)[C@H]1O)[C@H](O)[C@H](O)CCCC`, the Activity in test [1] was 97%; in test [2] it was 148%.
`CCCCCCCCCCCCCCCCCCCCCCCC(=O)N[C@@H](CC[C@H]1O[C@H](CO)[C@H](O)[C@H](O)[C@H]1O)[C@H](O)[C@H](O)CCCCC`: the inhibition entry in test [7] and in test [8] was “inactive” each time. Further, the figures for the Activity in test [3] and in test [4] were 1% and 0%, respectively.
